Assay [1] is described as follows: Ratio of fCmax in NMRI mouse at 76 mg/kg administered every 2 hrs to MIC for Staphylococcus aureus E19977. The format is functional. A digest of the protocol: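 Free Cmax/MIC was modelled, not measured. Single-dose subcutaneous plasma curves from NMRI mice were projected to the multiple-dose regimens. Free fraction came from a square-root fit of unbound fraction versus total concentration. Binding was measured by ultrafiltration of mouse plasma spiked with 10–400 mg/liter and held 1 h at 37°C. MIC was for strain E19977.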

The test system of the next assay is Staphylococcus aureus. The assay is described as follows: Bactericidal activity against Staphylococcus aureus ATCC 25923 infected in human THP-1 cells assessed as log change in bacterial count after 24 hrs. The format is functional. The gist of the method:
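Human THP-1 macrophages were infected with opsonized S. aureus at 4 bacteria per macrophage for 45 min. Non-phagocytized bacteria were removed by washing and a brief incubation in PBS with gentamicin 50 mg/liter. Cells were then incubated up to 24 h with DCX over a wide range of extracellular concentrations. The read-out was Δlog CFU per mg cell protein versus time zero (n = 3), with sigmoidal fitting and Cstatic by interpolation.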

The record followed here is ChEMBL document CHEMBL1255483, “Intra- and extracellular activities of dicloxacillin against Staphylococcus aureus in vivo and in vitro” (Antimicrob Agents Chemother, 2010).

With `Cc1onc(-c2c(Cl)cccc2Cl)c1C(=O)N[C@@H]1C(=O)N2[C@@H]1SC(C)(C)[C@@H]2C(=O)O` [DICLOXACILLIN], the Ratio in assay [1] worked out at 28.18. Moreover, the Emax in the assay on Staphylococcus aureus is -1.19 deltalog10CFU/ml.
